# ChEMBL document CHEMBL2062484, “Design of barbiturate-nitrate hybrids that inhibit MMP-9 activity and secretion” (J Med Chem, 2012)
# Active and inactive are the calls of the source. The calls are words filed in the database; no cut-off is given here.
# Columns and labels:
# HT-1080 [1] = assay: Induction of apoptosis in human HT1080 cells assessed as increase in necrotic cell population at 10 uM after 24 hrs by Annexin V FITC staining based flow cytometry; conditions: ht-1080, 24 h
# Procedure, shortened: (§1)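 Cells at 80% confluence in T25 flasks treated 24 h serum-free with compound (10 μM); vehicle-only controls. Cells washed in Hepes pH 7.4/NaCl/CaCl2 binding buffer, double-stained with Annexin V-FITC and propidium iodide 15 min at room temperature in dark, read by flow cytometry within 5 min; expressed as % of control fluorescence.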
# Caco-2 [2] = assay: Induction of nitrite release in human Caco2 cells at 200 uM after 24 hrs by Griess assay; format: functional, cell-based
# Procedure, shortened: (§2)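 Compounds incubated 24 h with Caco-2 monolayers at 200 or 10 μM (n = 3). Supernatant nitrite read by Griess reaction (sulfanilamide 2% plus N-1-naphthylethylenediamine) at 4 °C, 45 min shaking, A540; nitrate measured after VCl3 reduction. Quantified against sodium nitrite/nitrate standards 3−200 μM; NOx = nitrite + nitrate.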
# Caco-2 [3] = assay: Induction of apoptosis in human Caco2 cells assessed as increase in necrotic cell population at 10 uM after 24 hrs by Annexin V FITC staining based flow cytometry; conditions: caco-2, 24 h; procedure, shortened: as §1
# [4] = target: 72 kDa type IV collagenase (Homo sapiens, UniProt P08253); assay: Inhibition of p-aminophenylmercuric acetate stimulated human recombinant MMP-2 using (7-methoxycoumarin-4-yl)-acetyl-pro-Leu-Gly-Leu-(3-(2,4-dinitrophenyl)-L-2,3-diaminopropionyl)-Ala-Arg-NH2 as substrate after 45 mins by fluorogenic assay
# 72 kDa type IV collagenase, sequence (P08253 whole entry): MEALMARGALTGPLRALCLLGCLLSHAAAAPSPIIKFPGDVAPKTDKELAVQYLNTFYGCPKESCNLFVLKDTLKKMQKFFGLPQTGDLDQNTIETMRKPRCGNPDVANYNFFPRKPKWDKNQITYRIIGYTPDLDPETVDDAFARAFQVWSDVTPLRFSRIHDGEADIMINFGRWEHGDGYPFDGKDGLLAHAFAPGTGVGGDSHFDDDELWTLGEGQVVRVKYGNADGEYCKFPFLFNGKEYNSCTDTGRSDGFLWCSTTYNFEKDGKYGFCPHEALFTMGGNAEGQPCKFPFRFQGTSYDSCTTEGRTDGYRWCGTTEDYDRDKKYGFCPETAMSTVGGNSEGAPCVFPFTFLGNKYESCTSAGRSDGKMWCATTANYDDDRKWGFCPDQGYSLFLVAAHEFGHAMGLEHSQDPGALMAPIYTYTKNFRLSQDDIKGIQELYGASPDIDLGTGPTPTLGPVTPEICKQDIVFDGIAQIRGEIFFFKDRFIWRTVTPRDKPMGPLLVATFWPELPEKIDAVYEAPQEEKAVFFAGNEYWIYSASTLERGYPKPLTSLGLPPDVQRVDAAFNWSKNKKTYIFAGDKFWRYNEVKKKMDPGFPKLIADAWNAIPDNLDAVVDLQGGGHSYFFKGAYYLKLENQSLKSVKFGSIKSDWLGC
# Caco-2 [5] = assay: Inhibition of IL1beta/TNFalpha-stimulated MMP-2 secretion in human Caco2 cells at 10 uM after 24 hrs by densitometric analysis; format: functional, cell-based
# Procedure, shortened: (§3)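 Near-confluent (~75%) Caco-2 switched to serum-free medium, pretreated 30 min with compound (10 μM, DMSO <1%), then TNF-α and IL-1β 10 ng/mL for 24 h at 37 °C. Cleared supernatants normalized by Bradford protein, run on 2% gelatin SDS-PAGE, Triton washed, developed 48 h at 37 °C in Tris pH 7.5/CaCl2 buffer, Coomassie stained; lysis bands quantified by densitometry as % of cytokine-only control.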
# Caco-2 [6] = assay: Inhibition of HGF stimulated human Caco2 cells migration through matrigel membrane at 100 nM by staining based light microscopic analysis; format: functional
# Procedure, shortened: (§4)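 Matrigel-coated invasion chamber inserts, 8 μm pore membrane, 0.5 mL of 2 × 10⁵ Caco-2 cells/mL; stimulated with HGF (100 or 500 ng/mL) or PMA (10 μM) with compound (100 nM or 10 μM); 48 h invasion at 37 °C, 5% CO2. Non-invading cells swabbed off, lower-surface cells Diff-Quik stained and counted by light microscopy; normalized to stimulated control; duplicates.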
# HT-1080 [7] = assay: Inhibition of PMA-stimulated MMP-9 secretion in human HT1080 cells at 100 uM after 24 hrs by gelatin zymography; format: functional; conditions: for inhibition at 100 µM: HT-1080, 24 h
# Procedure, shortened: (§5)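 HT1080 at ~75% confluence switched to serum-free medium, pretreated 3 h with compound (100 μM; DMSO ≤0.1%), then PMA 10 μM for 24 h at 37 °C. Cleared supernatants loaded at equal protein on 2% gelatin SDS-PAGE, Triton washed, developed 48 h at 37 °C in Tris pH 7.5/CaCl2 buffer, Coomassie stained; gelatinolytic bands quantified by densitometry relative to stimulated control.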
# Caco-2 [8] = assay: Inhibition of IL1beta/TNFalpha-stimulated MMP-9 secretion in human Caco2 cells at 10 uM after 24 hrs by densitometric analysis; format: functional, cell-based; procedure, shortened: as §3
# HT-1080 [9] = assay: Induction of apoptosis in human HT1080 cells assessed as increase in apoptotic cell population at 10 uM after 24 hrs by Annexin V FITC staining based flow cytometry; conditions: ht-1080, 24 h; procedure, shortened: as §1
# [10] = target: Matrix metalloproteinase-9 (Homo sapiens, UniProt P14780); assay: Inhibition of p-aminophenylmercuric acetate stimulated human recombinant MMP-9 using (7-methoxycoumarin-4-yl)-acetyl-pro-Leu-Gly-Leu-(3-(2,4-dinitrophenyl)-L-2,3-diaminopropionyl)-Ala-Arg-NH2 as substrate after 45 mins by fluorogenic assay
# Matrix metalloproteinase-9, sequence (P14780 whole entry): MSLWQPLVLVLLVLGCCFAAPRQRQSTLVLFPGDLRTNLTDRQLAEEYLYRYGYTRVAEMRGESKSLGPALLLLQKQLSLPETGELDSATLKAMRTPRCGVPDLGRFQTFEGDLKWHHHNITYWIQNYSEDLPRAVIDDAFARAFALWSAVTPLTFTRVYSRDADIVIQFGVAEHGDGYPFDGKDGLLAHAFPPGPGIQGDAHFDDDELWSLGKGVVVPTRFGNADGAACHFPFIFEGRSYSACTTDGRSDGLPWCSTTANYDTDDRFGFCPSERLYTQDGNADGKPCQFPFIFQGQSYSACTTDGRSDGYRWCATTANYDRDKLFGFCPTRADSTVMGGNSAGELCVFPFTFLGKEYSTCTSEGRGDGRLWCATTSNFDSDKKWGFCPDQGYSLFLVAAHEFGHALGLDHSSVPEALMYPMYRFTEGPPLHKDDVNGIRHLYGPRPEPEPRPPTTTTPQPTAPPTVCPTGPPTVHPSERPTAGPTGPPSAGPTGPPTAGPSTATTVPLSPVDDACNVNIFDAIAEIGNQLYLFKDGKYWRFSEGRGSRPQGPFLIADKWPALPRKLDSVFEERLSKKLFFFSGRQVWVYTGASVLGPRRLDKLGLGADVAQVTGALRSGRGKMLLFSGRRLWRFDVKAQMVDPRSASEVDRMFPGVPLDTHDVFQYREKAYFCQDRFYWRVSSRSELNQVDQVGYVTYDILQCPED
# [11] = Cytotoxicity against human HT1080 cells assessed as cell viability after 24 hrs by MTT assay; format: cell-based; conditions: HT-1080 cells
# Procedure, shortened: (§6)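 Cells seeded (Caco-2 8 × 10³/well, HT1080 12 × 10⁴/well), grown to 70% confluence, serum-starved 1 h, then exposed to compound at 0.1−200 μM (eight levels) serum-free for 24 h. MTT 0.5 mg/mL for 3 h at 37 °C, formazan dissolved in DMSO, OD 540 nm; viability as % of untreated. CC50 from sigmoidal fits; three experiments, triplicate wells.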
# Caco-2 [12] = assay: Induction of apoptosis in human Caco2 cells assessed as increase in apoptotic cell population at 10 uM after 24 hrs by Annexin V FITC staining based flow cytometry; conditions: caco-2, 24 h; procedure, shortened: as §1
# [13] = Cytotoxicity against human Caco2 cells assessed as cell viability after 24 hrs by MTT assay; format: cell-based; conditions: Caco-2 cells; procedure, shortened: as §6
# HT-1080 [14] = assay: Inhibition of PMA-stimulated MMP-2 secretion in human HT1080 cells at 100 uM after 24 hrs by gelatin zymography; format: functional, cell-based; procedure, shortened: as §5
# Caco-2 [15] = assay: Induction of nitrate release in human Caco2 cells at 200 uM after 24 hrs by Griess assay; format: functional, cell-based; procedure, shortened: as §2
# [16] = Cytotoxicity against human Caco2 cells assessed as inhibition of cell viability at 100 uM after 24 hrs by MTT assay; format: cell-based; conditions: Caco-2 cells, read-out: INH; procedure, shortened: as §6
# Caco-2 [17] = assay: Inhibition of PMA-stimulated human Caco2 cells migration through matrigel membrane at 10 uM after 48 hrs by light microscopic analysis; format: functional; conditions: Caco-2, 48 h; procedure, shortened: as §4
# Caco-2 [18] = assay: Inhibition of HGF-stimulated human Caco2 cells invasion at 10 uM by light microscopic analysis; format: functional; procedure, shortened: as §4
# Caco-2 [19] = assay: Induction of nitrite release in human Caco2 cells at 10 uM after 24 hrs by Griess assay; format: functional, cell-based; procedure, shortened: as §2
# [20] = Cytotoxicity against human Caco2 cells assessed as inhibition of cell viability at 2.5 uM after 24 hrs by MTT assay; format: cell-based; conditions: Caco-2 cells, read-out: INH; procedure, shortened: as §6
# Caco-2 [21] = assay: Induction of nitrate release in human Caco2 cells at 10 uM after 24 hrs by Griess assay; format: functional, cell-based; procedure, shortened: as §2
# [22] = Cytotoxicity against human HT1080 cells assessed as inhibition of cell viability at 100 uM after 24 hrs by MTT assay; format: cell-based; conditions: HT-1080 cells, read-out: INH; procedure, shortened: as §6
# [23] = Cytotoxicity against human Caco2 cells assessed as inhibition of cell viability at 12.5 uM after 24 hrs by MTT assay; format: cell-based; conditions: Caco-2 cells, read-out: INH; procedure, shortened: as §6
SMILES,Activity (HT-1080 [1]),Activity (Caco-2 [2]),Activity (Caco-2 [3]),IC50 [4],inhibition (Caco-2 [5]),inhibition at 0.1 µM (Caco-2 [6]),inhibition at 100 µM (HT-1080 [7]),inhibition (Caco-2 [8]),Activity (HT-1080 [9]),IC50 [10],CC50 at 24 h [11],Activity (Caco-2 [12]),CC50 at 24 h [13],inhibition (HT-1080 [14]),Activity (Caco-2 [15]),further results
O=C1NC(=O)C(c2ccc(Oc3ccccc3)cc2)(N2CCN(CCO[N+](=O)[O-])CC2)C(=O)N1,Non-toxic,Active,Non-toxic,149 nM,inactive,34.8%,> 80%,Active,Non-toxic,92 nM,12800 nM,Non-toxic,26000 nM,Active,Active,
O=C1NC(=O)C(c2ccc(Oc3ccccc3)cc2)(N(CCO[N+](=O)[O-])CCO[N+](=O)[O-])C(=O)N1,Non-toxic,Active,Non-toxic,328 nM,inactive,51.4%,> 80%,Active,Non-toxic,91 nM,72000 nM,Non-toxic,> 100000 nM,Active,Active,"cytotoxicity at 24 h, 100 µM [16]: 6%; inhibition at 10 µM (Caco-2 [17]): 43.3%; inhibition at 10 µM (Caco-2 [18]): 51%"
O=C1NC(=O)C(c2ccc(Oc3ccccc3)cc2)(N(CCO)CCO)C(=O)N1,,,,3.8 nM,,51.2%,,,,26 nM,6800 nM,,8200 nM,,,
CN(CCO)C1(c2ccc(Oc3ccccc3)cc2)C(=O)NC(=O)NC1=O,,,,24 nM,,34.4%,,,,145 nM,78500 nM,,76500 nM,,,
O=C1NC(=O)C(c2ccc(Oc3ccccc3)cc2)(N2CCC(CO[N+](=O)[O-])CC2)C(=O)N1,Non-toxic,Active,Non-toxic,219 nM,inactive,35.8%,> 80%,Active,Non-toxic,212 nM,11800 nM,Non-toxic,> 12500 nM,Active,Active,"Activity (Caco-2 [19]): inactive; cytotoxicity at 24 h, 2.5 µM [20]: 12%; Activity (Caco-2 [21]): inactive; inhibition at 10 µM (Caco-2 [17]): 64.9%"
O=C1NC(=O)C(c2ccc(Oc3ccccc3)cc2)(N2CCN(CCO)CC2)C(=O)N1,,,,,,46.3%,,,,,> 100000 nM,,> 100000 nM,,,"cytotoxicity at 24 h, 100 µM [16]: 25%; cytotoxicity at 24 h, 100 µM [22]: 33%"
O=C1NC(=O)C(c2ccc(Oc3ccccc3)cc2)(N2CCCC(CO)C2)C(=O)N1 (stereo unspecified),,,,15 nM,,55.3%,,,,6.2 nM,46400 nM,,33100 nM,,,
O=C1NC(=O)C(c2ccc(Oc3ccccc3)cc2)(N2CCCC(CO[N+](=O)[O-])C2)C(=O)N1 (stereo unspecified),Non-toxic,Active,Non-toxic,179 nM,inactive,40.7%,> 80%,Active,Non-toxic,104 nM,8100 nM,Non-toxic,> 12500 nM,Active,Active,"Activity (Caco-2 [19]): inactive; cytotoxicity at 24 h, 12.5 µM [23]: 37%; Activity (Caco-2 [21]): inactive"
CN(CCO[N+](=O)[O-])C1(c2ccc(Oc3ccccc3)cc2)C(=O)NC(=O)NC1=O,Non-toxic,Active,Non-toxic,53 nM,inactive,44.6%,,Active,Non-toxic,47.6 nM,48500 nM,Non-toxic,> 100000 nM,Active,Active,"cytotoxicity at 24 h, 100 µM [16]: 28%; inhibition (HT-1080 [7]): Active; inhibition (Caco-2 [18]): inactive"
O=C1NC(=O)C(c2ccc(Oc3ccccc3)cc2)(N2CCC(CO)CC2)C(=O)N1,,,,66 nM,,39%,,,,97 nM,66600 nM,,47800 nM,,,
O=C1NC(=O)C(c2ccc(Oc3ccccc3)cc2)(N2CCC(CCO)CC2)C(=O)N1,,,,10 nM,,,,,,12 nM,30100 nM,,25200 nM,,,
